Reference: ChEMBL document CHEMBL1144153, “Conjugates of the fungal cytotoxin illudin M with improved tumour specificity” (Bioorg Med Chem, 2008)
Calls of active or inactive are those of the source. The rule behind the calls is not given here.

Tests used:
HT-29 [1] = experiment: Cytotoxicity against human HT-29 cells assessed as viable cells at 1 uM after 120 hrs by trypan blue exclusion assay relative to control; format: functional; conditions: HT-29, 120 h, read-out: Activity
Outline: (§1)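 Panc-1 and HT-29 cells were grown in RPMI-1640, and foreskin fibroblasts in DMEM, each with 10% FCS plus penicillin/streptomycin at 37 °C and 5% CO2. Cells were exposed to compound (0.01–10 µM range) for up to 120 h, harvested and stained with Trypan blue. Unstained cells were counted in a Neubauer chamber relative to untreated controls (100%). Means of three independent experiments ± SD.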

[2] = Cytotoxicity against HFF cells assessed as viable cells at 1 uM after 48 hrs by trypan blue exclusion assay relative to control; format: cell-based; conditions: human, read-out: Activity; outline: as §1
HFF = experiment: Induction of apoptosis in HFF cells assessed as sub-diploid DNA content at 1 uM after 120 hrs by FACS relative to control; format: cell-based; conditions: human
Outline: (§2)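 Panc-1 and HT-29 cells (RPMI-1640) or foreskin fibroblasts (DMEM), 10% FCS, 37 °C, were compound-treated. Supernatants were pooled with PBS-washed, trypsinised cells, then lysed in hypotonic 0.1% sodium citrate / 0.1% Triton X-100 with 50 µg/mL propidium iodide. Flow cytometry scored the sub-diploid nuclear fraction as apoptotic, relative to untreated controls. Means of three independent experiments.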

PANC-1 [3] = experiment: Induction of apoptosis in human PANC1 cells assessed as sub-diploid DNA content at 1 uM after 120 hrs by FACS relative to control; format: functional; outline: as §2
HT-29 [4] = experiment: Cytotoxicity against human HT-29 cells assessed as viable cells at 1 uM after 48 hrs by trypan blue exclusion assay relative to control; format: functional; conditions: HT-29, 48 h, read-out: Activity; outline: as §1
[5] = Cytotoxicity against HFF cells assessed as viable cells at 1 uM after 120 hrs by trypan blue exclusion assay relative to control; format: cell-based; conditions: human, read-out: Activity; outline: as §1
PANC-1 [6] = experiment: Cytotoxicity against human PANC1 cells assessed as viable cells at 1 uM after 48 hrs by trypan blue exclusion assay relative to control; format: functional; conditions: PANC-1, 48 h, read-out: Activity; outline: as §1
PANC-1 [7] = experiment: Cytotoxicity against human PANC1 cells assessed as viable cells at 1 uM after 120 hrs by trypan blue exclusion assay relative to control; format: functional; conditions: PANC-1, 120 h, read-out: Activity; outline: as §1
HT-29 [8] = experiment: Induction of apoptosis in human HT-29 cells assessed as sub-diploid DNA content at 1 uM after 120 hrs by FACS relative to control; format: functional; outline: as §2
PANC-1 [9] = experiment: Induction of apoptosis in human PANC1 cells assessed as sub-diploid DNA content at 0.1 uM by FACS; format: functional, cell-based; outline: as §2
HT-29 [10] = experiment: Induction of apoptosis in human HT-29 cells assessed as sub-diploid DNA content at 1 uM after 96 hrs by FACS relative to control; format: functional; outline: as §2
PANC-1 [11] = experiment: Induction of apoptosis in human PANC1 cells assessed as sub-diploid DNA content at 1 uM after 96 hrs by FACS relative to control; format: functional; outline: as §2
HT-29 [12] = experiment: Cytotoxicity against human HT-29 cells up to 10 uM by trypan blue exclusion assay; format: functional, cell-based
Outline: (§3)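 Cells grown in RPMI-1640 with 10% FCS, penicillin and streptomycin at 37 °C, 5% CO2. Exposed to 0.01–10 µM for up to 120 h (24–120 h time course). Harvested, stained with Trypan blue, and unstained cells counted in a Neubauer chamber. Counts expressed relative to untreated controls (100%). Means of three independent experiments.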

PANC-1 [13] = experiment: Cytotoxicity against human PANC1 cells up to 10 uM by trypan blue exclusion assay; format: functional, cell-based; outline: as §3
MDA-MB-231 = experiment: Antiproliferative activity against human MDA-MB-231 cells at 1 to 10 uM after 24 to 48 hrs by MTT assay; format: functional
MCF7 = experiment: Antiproliferative activity against human MCF7 cells at 1 to 10 uM after 24 to 48 hrs by MTT assay; format: functional

SMILES	viability at 1 µM (HT-29 [1]) [%]	viability at 48 h, 1 µM [2] [%]	Activity (HFF) [%]	Activity (PANC-1 [3]) [%]	viability at 1 µM (HT-29 [4]) [%]	viability at 120 h, 1 µM [5] [%]	viability at 1 µM (PANC-1 [6]) [%]	viability at 1 µM (PANC-1 [7]) [%]	Activity (HT-29 [8]) [%]	Activity (PANC-1 [9])	Activity (HT-29 [10]) [%]	Activity (PANC-1 [11]) [%]	Activity (HT-29 [12])	Activity (PANC-1 [13])	Activity (MDA-MB-231) [%]	Activity (MCF7) [%]
CC1=C2C(=CC(C)(C)[C@@H]2O)C(=O)[C@](C)(O)C12CC2 [ILLUDIN M]	3.8	39	88.9	86	26	28.1	42	12.3	47.9	Active	–	–	–	–	–	–
CC/C=C\C/C=C\C/C=C\C/C=C\C/C=C\C/C=C\CCC(=O)O[C@@H]1C2=C(C)C3(CC3)[C@@](C)(O)C(=O)C2=CC1(C)C [DOCOSAHEXAENOYL ILLUDIN M]	111	–	4.4	2.6	–	80	–	103	1.9	–	<10	<10	–	–	–	–
CC1=C2C(=CC(C)(C)[C@@H]2OC(=O)C2C3CCC(O3)C2C(=O)O[C@@H]2C3=C(C)C4(CC4)[C@@](C)(O)C(=O)C3=CC2(C)C)C(=O)[C@](C)(O)C12CC2 (stereo partly drawn) [BIS(ILLUDINYL M) ENDOTHALLATE]	3	–	33.1	74	26	49.3	33	6.4	52.9	–	–	–	Active	Active	–	–
CC1=C2C(=CC(C)(C)[C@@H]2OC(=O)CCCc2ccc(N(CCCl)CCCl)cc2)C(=O)[C@](C)(O)C12CC2	42.7	–	9.5	36.8	–	47.5	–	20	6	–	<10	<10	–	–	–	–
CC1=C2C(=CC(C)(C)[C@@H]2OC(=O)c2ccc(-c3ccc(C(=O)O[C@@H]4C5=C(C)C6(CC6)[C@@](C)(O)C(=O)C5=CC4(C)C)cn3)nc2)C(=O)[C@](C)(O)C12CC2	–	62	14.3	–	–	47.8	–	–	–	–	–	–	Active	Active	–	–
CC1=C(CO)C2=C(C)C3(CC3)[C@@](C)(O)C(=O)C2=C1 [IROFULVEN]	–	–	–	–	–	–	–	–	–	–	–	–	–	–	70	70
